Screens: PubChem, several laboratories
NF-kB expr up: NF-kB expression increase, human neuronal cells; fold change at 12.5 µM; 1.6% of 190,000 active; NF-kB reporter expression; stronger effect = higher value; in the data active = fold change above about 3.3
STAT1 activator: STAT1 signaling activation; NIH 3T3 STAT1-luciferase reporter, IFN-gamma, luminescence; 100% = IFN-gamma alone, no compound; activation (% of control), % at 5.5 µM; AID 932; 2.6% of 200,000 active;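 active = activation above the screen-wide mean activation plus 3 SD, cut at about 130% in these data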
PERK inhibitor: inhibitors of human PERK kinase; CHO PERK-DD fusion, SEAP luminescence translation reporter; inhibition, % at 5.6 µM; 0.17% of 220,000 active;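 active = inhibition above the mean inhibition of all tested compounds plus 3 SD, set separately per screening campaign, cut at about 2.9% in these data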;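 note: PERK kinase domain activated by AP20187 dimerizer at 100 nM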
Mdm2 ligase inh: blocks human Mdm2 ubiquitin ligase activity | Q00987 | cell-based MDM2 ubiquitination luciferase reporter, 2 h; 0 = plate control, 100 = twice control, blank-subtracted | signal enhancement, % at 5 µM | 0.11% of 210,000 active | AID 1230;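 active = signal enhancement of 30% or more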;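 note: luminescence tracks abundance of the self-degrading MDM2-luciferase fusion protein; higher signal means inhibition of MDM2 E3 ligase activity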
Target sequence (Q00987 whole entry, looked up, the tested form may be a part): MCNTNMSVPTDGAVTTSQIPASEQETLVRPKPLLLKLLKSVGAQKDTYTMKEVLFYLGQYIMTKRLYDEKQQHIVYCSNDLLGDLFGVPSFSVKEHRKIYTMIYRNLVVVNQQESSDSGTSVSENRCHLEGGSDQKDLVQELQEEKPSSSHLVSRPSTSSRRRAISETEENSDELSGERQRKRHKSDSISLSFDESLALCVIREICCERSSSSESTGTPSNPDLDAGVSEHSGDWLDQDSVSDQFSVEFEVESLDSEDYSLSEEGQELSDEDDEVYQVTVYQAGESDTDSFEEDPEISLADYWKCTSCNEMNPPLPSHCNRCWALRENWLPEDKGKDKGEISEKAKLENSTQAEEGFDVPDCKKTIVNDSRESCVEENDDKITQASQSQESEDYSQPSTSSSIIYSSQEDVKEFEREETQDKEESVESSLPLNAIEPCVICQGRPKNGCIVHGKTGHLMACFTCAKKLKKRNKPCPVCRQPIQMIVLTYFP
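Test system: stable mammalian line carrying autodegrading MDM2–luciferase fusion reporter; quantity: 2000 cells in each well; times: 4 h cell settling then 2 h compound exposure, 37 °C; detection: luminescence with SteadyLite reagent, 15 min at room temperature; evaluation: percent signal gain over controls, blank-subtracted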
AHR activator: activates the human aryl hydrocarbon receptor; activation, % at 5 µM; P35869; AID 2796; AHR-responsive luciferase reporter cells, luminescence; 2.5% of 320,000 active; in the data active = activation above about 47%
APP 5'UTR act: APP 5'UTR luciferase reporter activation; SH-SY5Y APP 5'UTR luciferase reporter, luminescence; zero percent = DMSO vehicle wells; activation, % at 2 µM; 1% of 190,000 active;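 active = activation above a set limit, based on mean plus 3 SD of controls, cut at about 140% in these data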
Of the large screens only hits and unclear results are named; the others gave an inactive call. In the library only some 4.5% were active in any assay of this set; here they are far more common.

Cc1ccc(C(=O)N/C(=C\c2cn(C)c3ccccc23)C(=O)N2CCOCC2)cc1	none (no result: NF-kB expr up, STAT1 activator, PERK inhibitor, Mdm2 ligase inh, APP 5'UTR act)
O=C(CSC(=S)N1CCSCC1)c1ccccc1	NF-kB expr up 6.2, STAT1 activator 137 (no result: AHR activator)
COc1c(OC(C)=O)ccc(/C=C/c2ccc3ccccc3n2)c1[N+](=O)[O-]	APP 5'UTR act 136.4
C=CCc1c(C)nc(C)nc1N/N=C/c1ccc([N+](=O)[O-])cc1	AHR activator 78
Cc1nc(C(F)(F)F)ccc1C(=O)NCC(O)c1ccccc1 (stereo unspecified)	AHR activator 71 (no result: NF-kB expr up, STAT1 activator, PERK inhibitor, Mdm2 ligase inh, APP 5'UTR act)
Cc1nc2nc(-c3ccc(Cl)cc3)nn2c(C)c1Cl	AHR activator 53
O=C(CSc1nnc2c3ccccc3c3ccccc3c2n1)Nc1ccccc1F	AHR activator 68
O=C(CN1C(=O)c2ccccc2S1(=O)=O)Nc1ccc([N+](=O)[O-])cc1	none (no result: NF-kB expr up, STAT1 activator, PERK inhibitor, Mdm2 ligase inh, APP 5'UTR act)
COc1cccc(OCCCn2cc(/C=C3/C(=N)N4C=C(C)SC4=NC3=O)c3ccccc32)c1	AHR activator 51
O=C(CCS(=O)(=O)c1ccccc1)NCCS(=O)(=O)c1ccccc1	none
O=C(CCn1c(=S)oc2ccccc21)NC1CCCCCCC1	none (no result: NF-kB expr up, STAT1 activator, APP 5'UTR act)
COc1ccc(NC(=O)Nc2nnc(C(C)C)s2)cc1	STAT1 activator 130.3
COc1ccc(OC)c(S(=O)(=O)N2CCC(C(=O)NCc3ccncc3)CC2)c1	none (no result: NF-kB expr up, STAT1 activator, PERK inhibitor, Mdm2 ligase inh, APP 5'UTR act)
Nc1ncccc1OCc1ccc(Br)cc1	STAT1 activator 141
CCCCNC1=CC(=O)C(=O)c2ccccc21	AHR activator 53
N#C/C(=C\c1c(F)cccc1Cl)S(=O)(=O)c1ccccn1	none (no result: NF-kB expr up, STAT1 activator, APP 5'UTR act)
Cc1[nH]n(-c2ccccc2)c(=O)c1C(C[N+](=O)[O-])c1ccccc1Cl (stereo unspecified)	AHR activator 68
CCCC(=O)C1=C(c2ccccc2)C(C#N)(C#N)C(C#N)=C1N	none (no result: APP 5'UTR act)
CCn1c(=O)c(C(=O)NC(C)C)c(O)c2ccccc21	AHR activator 76
O=C(O)c1cc(-c2ccc(/C=N/N3C(=O)C4C5C=CC(CC5)C4C3=O)o2)ccc1Cl (stereo unspecified)	none
CCOC(=O)c1cn[nH]c1NC(=S)Nc1ccc(OC)cc1	none (no result: NF-kB expr up, STAT1 activator, APP 5'UTR act)
O=[N+]([O-])c1ccccc1/C=C/c1ccc2ccccc2n1	AHR activator 74.7 (no result: NF-kB expr up, STAT1 activator, PERK inhibitor, Mdm2 ligase inh, APP 5'UTR act)
Cc1cc(C)c(S(=O)(=O)Nc2ccnc(-c3cccnc3)n2)c(C)c1	none
CC1CCCCC12NC(=O)N(CC(=O)N1CCN(C(=O)c3cccs3)CC1)C2=O (stereo unspecified)	none (no result: NF-kB expr up, STAT1 activator, PERK inhibitor, Mdm2 ligase inh, APP 5'UTR act)
Cc1cccc(N/C=C/C(=O)c2cccs2)c1C	NF-kB expr up 4.1, AHR activator 59, APP 5'UTR act 212
COc1cccc(N(CC(=O)Nc2ccc3c(c2)OCO3)S(=O)(=O)c2ccccc2)c1	AHR activator 76
O=c1c2c3c(sc2ncn1/N=C/c1ccc([N+](=O)[O-])o1)CCCC3	NF-kB expr up 4
CC1=CC(C)=Nc2ccccc2N1	STAT1 activator 129
Cc1ccc(CSCC(=O)N(CCC(C)C)c2c(N)n(Cc3ccccc3)c(=O)[nH]c2=O)cc1	none (no result: NF-kB expr up, STAT1 activator, PERK inhibitor, Mdm2 ligase inh, APP 5'UTR act)
CCCC(C)NC(=O)CN1C(=O)c2cccc3cccc1c23 (stereo unspecified)	none (no result: NF-kB expr up, STAT1 activator, PERK inhibitor, Mdm2 ligase inh, APP 5'UTR act)
Cn1c(Cc2nc3ccccc3n2C)nc2ccccc21	none (no result: NF-kB expr up, STAT1 activator, PERK inhibitor, Mdm2 ligase inh, APP 5'UTR act)
COc1ccc2cc3cc(C(=O)NC4CC4)sc3nc2c1	none (no result: NF-kB expr up, STAT1 activator, PERK inhibitor, Mdm2 ligase inh, APP 5'UTR act)
COCC(C)NC(=O)c1cc(-c2cccc(OC)c2)on1 (stereo unspecified)	STAT1 activator 133.7
CCOc1cc(S(=O)(=O)n2ccnc2)ccc1Cl	NF-kB expr up 3.6
CCOc1ccc(S(=O)(=O)N2CCC(C(=O)NCc3ccncc3)CC2)cc1	none (no result: NF-kB expr up, STAT1 activator, PERK inhibitor, Mdm2 ligase inh, APP 5'UTR act)
CC/C(C)=N/Nc1nc(-c2cc3cccc(OC)c3oc2=O)cs1	none (no result: NF-kB expr up, STAT1 activator, APP 5'UTR act)
Cn1c(SCC(=O)NCC2CCCO2)nnc1-c1ccc(Cl)cc1 (stereo unspecified)	none (no result: NF-kB expr up, STAT1 activator, PERK inhibitor, Mdm2 ligase inh, APP 5'UTR act)
CCCCNC(=S)NNC(=O)c1cc(-c2cccnc2)nc2ccccc12	AHR activator 53.9 (no result: NF-kB expr up, STAT1 activator, PERK inhibitor, Mdm2 ligase inh, APP 5'UTR act)
Nc1ccc2oc(-c3cccs3)nc2c1	STAT1 activator 149
COc1ccc(Nc2cc(C)nc3ncnn23)cc1Cl	AHR activator 68 (no result: NF-kB expr up, STAT1 activator, PERK inhibitor, Mdm2 ligase inh, APP 5'UTR act)
COc1cccc(-c2cc(C(=O)NC3CCCC3)no2)c1	NF-kB expr up 4.91, STAT1 activator 143.6
C/C(=N/OC(=O)C1CC1)c1cc(-c2ccc(Cl)cc2)no1	STAT1 activator 136
O=C(COC(=O)C1CCCC1)Nc1ncc(Cl)cc1Cl	none (no result: NF-kB expr up, STAT1 activator, PERK inhibitor, Mdm2 ligase inh, APP 5'UTR act)
COc1ccc2c(c1OC)C(=O)N(c1cccc(C(F)(F)F)c1)C2	NF-kB expr up 7.38, STAT1 activator 149.2
CCOc1ccccc1N(CC(=O)Nc1ccc2c(c1)OCO2)S(C)(=O)=O	AHR activator 69
CCCNC(=O)c1c[nH]c2ccc(S(=O)(=O)N(C)c3ccc(OCC)cc3)cc2c1=O	AHR activator 54.2
c1ccc2c(-c3cn4ccccc4n3)c[nH]c2c1	NF-kB expr up 3.4, STAT1 activator 150, AHR activator 54, APP 5'UTR act 149
COc1cccc(NC(=O)CN(C)C(=O)C23CC4CC(CC(Cl)(C4)C2)C3)c1	none (no result: NF-kB expr up, STAT1 activator, PERK inhibitor, Mdm2 ligase inh, APP 5'UTR act)
CCNC(=S)NNC(=O)c1cc(-c2ccc(OC)cc2)nc2ccccc12	NF-kB expr up 4.12
COc1cccc(NC(=O)C(=S)NC2CCCCC2)c1	NF-kB expr up 6.96, STAT1 activator 129.7, APP 5'UTR act 156.1
CC(C)c1ccc(NC(=S)NNC(=O)C2CC2)cc1	none
CCC1(C)Cc2ccccc2C(Nc2c(C)n(C)n(-c3ccccc3)c2=O)=N1 (stereo unspecified)	none
COc1cccc(NC(=O)NC2CCCCCCC2)c1	none (no result: NF-kB expr up, STAT1 activator, PERK inhibitor, Mdm2 ligase inh, APP 5'UTR act)
Cc1ccccc1NCc1nc2ccccc2n1C	AHR activator 79 (no result: NF-kB expr up, STAT1 activator, PERK inhibitor, Mdm2 ligase inh, APP 5'UTR act)
CC(=O)Oc1ccc(-c2cc3ccc(OC(C)=O)cc3oc2=O)cc1	none (no result: NF-kB expr up, STAT1 activator, PERK inhibitor, Mdm2 ligase inh, APP 5'UTR act)
